Experimental data collected from several papers.
Target: Serine/threonine-protein kinase D2 (PRKD2, Homo sapiens, UniProt Q9BZL6)
Sequence (Q9BZL6 1-878, as in one of the studies): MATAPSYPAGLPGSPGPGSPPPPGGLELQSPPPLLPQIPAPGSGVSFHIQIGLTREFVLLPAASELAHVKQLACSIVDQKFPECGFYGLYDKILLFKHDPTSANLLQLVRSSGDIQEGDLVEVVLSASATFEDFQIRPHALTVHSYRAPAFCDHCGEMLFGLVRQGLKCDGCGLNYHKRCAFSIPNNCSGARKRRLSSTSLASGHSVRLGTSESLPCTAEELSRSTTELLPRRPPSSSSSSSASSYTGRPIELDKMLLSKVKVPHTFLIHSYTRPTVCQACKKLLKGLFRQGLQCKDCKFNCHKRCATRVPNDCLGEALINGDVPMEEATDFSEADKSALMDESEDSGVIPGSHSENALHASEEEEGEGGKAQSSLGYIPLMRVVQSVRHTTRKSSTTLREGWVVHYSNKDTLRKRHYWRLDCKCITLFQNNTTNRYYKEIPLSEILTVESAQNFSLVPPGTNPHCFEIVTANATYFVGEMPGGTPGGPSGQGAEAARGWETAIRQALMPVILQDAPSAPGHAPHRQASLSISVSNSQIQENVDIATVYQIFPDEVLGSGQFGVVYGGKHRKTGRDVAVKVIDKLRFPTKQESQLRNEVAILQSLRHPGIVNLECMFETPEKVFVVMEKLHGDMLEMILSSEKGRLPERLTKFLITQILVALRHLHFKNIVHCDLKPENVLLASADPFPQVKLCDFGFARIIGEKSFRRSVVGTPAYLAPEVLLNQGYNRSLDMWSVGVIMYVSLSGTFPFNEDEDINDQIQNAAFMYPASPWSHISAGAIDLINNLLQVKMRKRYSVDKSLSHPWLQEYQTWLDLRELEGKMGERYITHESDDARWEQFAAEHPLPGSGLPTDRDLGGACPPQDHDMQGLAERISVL

Structure (SMILES)	read-out	mode	technique	concentration	quantity	result
Cn1c2c(Cl)c(Cl)ccc2c2cc[nH]c(=O)c21	thermal stability	–	DSF	10 µM	ΔTm	0.4 °C
Cn1nc(C(F)(F)F)cc1-c1cnc(N2CCc3cc(S(=O)(=O)Nc4c(F)cc(Cl)cc4F)cc(N4CCCC4=O)c32)nc1	cell-free assay	–	competition with immobilised ligand	1 µM	remaining binding	95%
CC1(C)NC(=O)c2[nH]c3c(Cl)c(Cl)ccc3c2C1C#N (stereo not shown)	thermal stability	–	DSF	10 µM	ΔTm	-0.1 °C
CN1CC(Oc2cnc(C#N)cc2-c2ccn3nc(NC(=O)C4CC4)cc3c2)C1	enzyme activity	inhibitor	–	1 µM	inhibition	-22%
CNC(=O)Nc1ccc2c(c1)[C@@]1(CC2)OC(=O)N(CC(=O)N(Cc2ccc(F)cc2)[C@@H](C)C(F)(F)F)C1=O	cell-free assay	–	competition with immobilised ligand	1 µM	remaining binding	100%
O=S1(=O)N=C(NCc2ccc(OC(F)(F)F)cc2)Nc2cc(Cl)ccc21	binding	–	competition with immobilised ligand	10 µM	inhibition	> 90%
Cn1cncc1C1=CN(c2ncnc3[nH]cnc23)CCS1	enzyme activity	inhibitor	radiometric	2 µM	inhibition	93.1%
Cn1c2c(Cl)c(Cl)ccc2c2cn[nH]c(=O)c21	thermal stability	–	DSF	10 µM	ΔTm	0.1 °C
COc1cc2ncnc(Nc3ccc(Oc4ccccc4)cc3C)c2cc1OC	enzyme activity	inhibitor	–	1 µM	inhibition	9%
CC(C)(O)[C@H]1CC[C@H](Nc2ccc3ncc(-c4cccc(C(F)(F)F)c4)n3n2)CC1	enzyme activity	inhibitor	–	1 µM	remaining activity	92%
Cc1c(NC(=O)c2cc(C(N)=O)nc3cc(F)ccc23)c(C(F)(F)F)nn1Cc1ccc(C(C)(C)C)cc1	cell-free assay	–	competition with immobilised ligand	1 µM	remaining binding	100%
Cn1cnc(Br)c1C1=CN(c2ncnc3[nH]cnc23)CCS1	enzyme activity	inhibitor	radiometric	50 nM	inhibition	19.1%
Cn1c2c(c3ccc(Cl)c(Cl)c31)C(C#N)C1(CCNCC1)NC2=O (racemic)	thermal stability	–	DSF	10 µM	ΔTm	0.9 °C
CO[C@H]1CC[C@H](CNc2ccc(S(=O)(=O)NC(=O)c3ccc(N4CCN(CC5=C(c6ccc(Cl)cc6)CC(C)(C)CC5)CC4)cc3Oc3cnc4[nH]ccc4c3)cc2[N+](=O)[O-])CC1	cell-free assay	–	competition with immobilised ligand	1 µM	remaining binding	100%
CNc1cccc2cc(C(=O)Nc3ccc(C(=O)O)cc3)c(=O)[nH]c12	enzyme activity	inhibitor	–	10 µM	inhibition	2.5%
CCN(CC)CCNC(=O)c1c(C)[nH]c(/C=C2\C(=O)Nc3ccc(F)cc32)c1C	enzyme activity	inhibitor	–	0.3 µM	inhibition	30%
O=C(Nc1cnn(-c2csc(C(=O)NC3COC3)c2)c1)Nc1ccccc1Cl	enzyme activity	inhibitor	–	5 µM	remaining activity	92.8%

Structure (SMILES)	read-out	mode	technique	concentration	quantity	result
CC(=O)Nc1c(C(C)=O)c(=O)n(C)c2nc(-c3ccc(Cl)cc3Cl)c(-c3ccc(Cl)cc3)cc12	cell-free assay	–	competition with immobilised ligand	1 µM	remaining binding	100%
CCCS(=O)(=O)Nc1ccc(F)c(C(=O)c2c[nH]c3ncc(-c4ccc(Cl)cc4)cc23)c1F	enzyme activity	inhibitor	–	1 µM	inhibition	< 10%
O=C1Nc2ccc(Cl)cc2C1=Cc1cc(Cl)c(O)c(Cl)c1	cell-free assay	–	–	0.5 µM	remaining signal	95.5%
CC/C(=N\NC(=O)NCc1cccc(O)c1)c1ccc(O)c(C)c1O	enzyme activity	inhibitor	–	0.1 µM	inhibition	-11.5%
CCCCN(CCCC)C(=O)CN1C[C@H](c2cc(OC)c3c(c2)OCO3)[C@@H](C(=O)O)[C@@H]1CC(C)(C)CCC	cell-free assay	–	competition with immobilised ligand	1 µM	remaining binding	100%
N#CCCc1ccc2c(c1)-c1[nH]c3ccc([N+](=O)[O-])cc3c1CC(=O)N2	cell-free assay	–	–	0.5 µM	remaining signal	94.2%
CCS(=O)(=O)c1cc2cc(C[C@@](O)(CC(C)(C)c3ccc(F)cc3C(N)=O)C(F)(F)F)[nH]c2cn1	cell-free assay	–	competition with immobilised ligand	1 µM	remaining binding	89%
Nc1ncnc2occ(-c3ccc(NC(=O)Nc4cc(C(F)(F)F)ccc4F)cc3)c12	cell-free assay	inhibitor	–	20 µM	remaining signal	43%
Cn1c2c(c3ccc(Cl)c(Cl)c31)C(C#N)C1(CCCC1)NC2=O (stereo not shown)	thermal stability	–	DSF	10 µM	ΔTm	-0.1 °C
Nc1cnc(N2CCc3cc(S(=O)(=O)Nc4c(F)cc(Cl)cc4F)cc(N4CCCC4=O)c32)nc1	cell-free assay	–	competition with immobilised ligand	1 µM	remaining binding	100%
Cc1ccc(Nc2nccc(N(C)c3ccc4c(C)n(C)nc4c3)n2)cc1S(N)(=O)=O	enzyme activity	inhibitor	–	0.3 µM	inhibition	9%
COc1cc2c(N3CCN(C(=O)Nc4ccc(OC(C)C)cc4)CC3)ncnc2cc1OCCCN1CCCCC1	cell-free assay	–	–	0.5 µM	remaining signal	96.4%
CCCOc1ccc(OC)c(F)c1C(=O)c1ccc(C(=O)N[C@@H]2CNC[C@H]2NC(=O)c2ccc3[nH]ncc3c2)cc1	enzyme activity	inhibitor	–	10 µM	remaining activity	48%
CNC(=O)c1cc(Oc2ccc(NC(=O)Nc3ccc(Cl)c(C(F)(F)F)c3)cc2)ccn1	enzyme activity	inhibitor	–	0.3 µM	inhibition	5%
CC(C)(C)c1nc(-c2cccc(NS(=O)(=O)c3c(F)cccc3F)c2F)c(-c2ccnc(N)n2)s1	enzyme activity	inhibitor	radiometric	1 µM	remaining activity	30%
Cn1c2c(c3ccc(Cl)c(Cl)c31)C(C#N)C(C)(C)NC2=O (stereo not shown)	thermal stability	–	DSF	10 µM	ΔTm	0.2 °C
c1ccc(CNc2nc(N3CCOc4ccccc43)nc3c2CCCC3)cc1	target engagement in cells	inhibitor	chemoproteomics	20 mM	inhibition	-7.2%
